In PMC12137828 (Nature Communications, 2025):
Like-named read-outs stand apart in the source and are kept apart here.

Assays:
[1] = target: T1, AtDHAD (Arabidopsis thaliana, UniProt Q9LIR4); experiment: MST assay, binding affinity
T1 sequence (Q9LIR4 35-608): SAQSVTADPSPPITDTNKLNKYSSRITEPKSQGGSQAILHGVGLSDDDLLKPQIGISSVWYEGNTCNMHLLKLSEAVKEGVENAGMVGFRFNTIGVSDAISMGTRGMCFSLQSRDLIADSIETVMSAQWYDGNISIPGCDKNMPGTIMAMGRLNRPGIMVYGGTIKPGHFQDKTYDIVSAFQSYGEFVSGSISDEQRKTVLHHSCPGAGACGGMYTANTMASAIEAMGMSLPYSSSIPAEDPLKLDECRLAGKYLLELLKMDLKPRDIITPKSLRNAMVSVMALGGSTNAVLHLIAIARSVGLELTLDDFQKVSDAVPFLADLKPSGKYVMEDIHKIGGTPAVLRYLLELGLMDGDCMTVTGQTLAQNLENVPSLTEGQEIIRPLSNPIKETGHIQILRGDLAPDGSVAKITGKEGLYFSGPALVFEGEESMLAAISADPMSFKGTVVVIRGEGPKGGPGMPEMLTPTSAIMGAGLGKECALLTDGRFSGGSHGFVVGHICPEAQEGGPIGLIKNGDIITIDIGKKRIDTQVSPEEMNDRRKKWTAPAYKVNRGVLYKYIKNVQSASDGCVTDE
Method in brief: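 AtDHAD was expressed in E. coli BL21(DE3) under IPTG induction, with FeCl3 and L-Ara added to stabilise the [2Fe-2S] cluster. It was purified by Ni-NTA anaerobically and lysine-labelled with RED-NHS dye. Ligand from 10−10 to 10−1 M was incubated with 50 nM labelled protein for 30 min at 4 °C in phosphate buffer (0.05% Tween 20, pH 7.4). Excitation was 100% or 40%, with medium MST power. Kd is given as mean ± SD.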

[2] = system: cyanobacteria; conditions: by targeting DHAD ref 3; cited from earlier work
[3] = system: 2-week-old A. thaliana plants; experiment: Postemergence treatment of A. thaliana; format: in vivo, Arabidopsis thaliana
Method in brief: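 Col-0 seeds were chilled at 4 °C for 3 days and grown in soil pots in a light incubator at 22 °C with an 8 h light/16 h dark cycle. Test compound was dissolved in DMSO and diluted with 0.5% aqueous Tween 80 to a final 200 μg/mL (DMSO below 5%), then applied by foliar spray. Fresh weight inhibition was read out.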

[4] = system: glufosinate-resistant Arabidopsis thaliana; conditions: 250 µM ref 2; cited from earlier work

| Compound | Kd ([1]; Kd) | growth of cyanobacteria [2] | Fresh weight inhibition rate (%) ([3]; 200 μg/mL foliar spray, 20 days after treatment) | symptoms after postemergence treatment of two-week-old plants ([3]; foliar spray, 200 μg/mL) | herbicidal activity against glufosinate-resistant Arabidopsis thaliana [4] | Kd [1] |
| --- | --- | --- | --- | --- | --- | --- |
| CC(C)(O)C(O)C(=O)O (stereo not shown) [Substrate (dihydroxyisovalerate), 2,3-dihydroxy-3-methylbutanoic acid] | 5.39 µM | – | – | – | – | – |
| O=C(O)C(O)C(=O)O [TA, tartronic acid] | 507 µM | inhibited the growth of cyanobacteria | – | – | – | – |
| aspterric acid [AA] | – | – | 55.96% | cessation of new leaf production and the onset of leaf wilting | exhibits herbicidal activity | 3.41 µM |
